The source made the active and inactive calls. No cut-off for these calls is given here.
Columns and labels:
Escherichia coli B [1] = assay: Inhibition of Phe-tRNA synthetase in rel+ Escherichia coli B assessed as half maximal rate of [32P]ppGpp formation at 70 uM measured every 1 min by scintillation counting analysis
Method in brief: (§1)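 Exponential cultures in Tris-glucose minimal medium were labeled with carrier-free [32P]phosphate at least 30 min before inhibitor. Four to five 25 µL aliquots were taken at about 1-min intervals into ice-cold 2 M formic acid and held 30 min at 0 °C. Extracts were run on PEI-cellulose TLC in 1.5 M KH2PO4 pH 3.4. ppGpp spots were located by autoradiography and counted. Initial rate was taken as the linear increase over time.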

Escherichia coli B [2] = assay: Inhibition of Val-tRNA synthetase in rel+ Escherichia coli B assessed as tRNA-val level at 230 uM at 37 degC after 30 mins in absence of casamino acid supplement in tris-glucose minimal media
Escherichia coli B [3] = assay: Inhibition of Phe-tRNA synthetase in rel+ Escherichia coli B assessed as growth inhibition at IC50 in presence of Ile
Method in brief: (§2)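 Reversal assay in E. coli B/r. Exponential culture (A600 ≈ 0.3) in basal salts glucose minimal medium was diluted into medium holding the specified amino acid plus inhibitor, at 37 °C. Controls had no inhibitor. Growth was read turbidimetrically at 600 nm after about three generations, as % inhibition relative to control.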

Escherichia coli B [4] = assay: Inhibition of Val-tRNA synthetase in rel+ Escherichia coli B assessed as tRNA-val level at 230 uM at 37 degC after 30 mins in presence of casamino acid supplement in tris-glucose minimal media (reference value: 100%)
[5] = molecular target: Isoleucine--tRNA ligase (Escherichia coli K-12) (UniProt P00956); assay: Inhibition of Ile-tRNA synthetase in rel+ Escherichia coli B assessed as tRNA-Ile level at 23 uM at 37 degC after 30 mins in absence of casamino acid supplement in tris-glucose minimal media (reference value: 40%)
Escherichia coli B [6] = assay: Inhibition of Phe-tRNA synthetase in rel+ Escherichia coli B assessed as formation of [32P]ppGpp at 230 uM at 37 degC measured every 1 min by scintillation counting analysis in absence of casamino acid supplement in tris-glucose minimal media; method in brief: as §1
Escherichia coli B [7] = assay: Inhibition of Phe-tRNA synthetase in rel+ Escherichia coli B assessed as tRNA-Phe level at 9.2 uM at 37 degC after 30 mins in absence of casamino acid supplement in tris-glucose minimal media (reference value: 60%)
[8] = Inhibition of rel+ Escherichia coli B Phe-tRNA synthetase using L-[3H]-phenylalanine as substrate by scintillation counting analysis
Escherichia coli [9] = assay: Inhibition of Phe-tRNA synthetase in Escherichia coli NP29 assessed as tRNA-Phe level at 230 uM at 30 degC after 30 mins (reference value: 70%)
Method in brief: (§3)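 Temperature-sensitive Val-tRNA synthetase strain NP29, grown at 30 °C in Tris-glucose minimal medium with 0.2% casamino acids. Inhibitor was added during log growth and the control was kept at 30 °C. After 30 min, cells were quenched with ice and NaN3 and disrupted. Aminoacyl-tRNA was measured by periodate oxidation (1 mM) or Tris-HCl pH 8.0 stripping, with purified synthetases.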

Escherichia coli B [10] = assay: Inhibition of Phe-tRNA synthetase in rel+ Escherichia coli B assessed as formation of [32P]ppGpp at 9.2 uM at 37 degC measured every 1 min by scintillation counting analysis in absence of casamino acid supplement in tris-glucose minimal media; method in brief: as §1
Escherichia coli B [11] = assay: Inhibition of Phe-tRNA synthetase in rel+ Escherichia coli B assessed as formation of [32P]ppGpp at 92 uM measured every 1 min by scintillation counting analysis; method in brief: as §1
Escherichia coli B [12] = assay: Inhibition of Phe-tRNA synthetase in rel+ Escherichia coli B assessed as growth inhibition at IC50 in presence of Pro; method in brief: as §2
Escherichia coli B [13] = assay: Inhibition of Phe-tRNA synthetase in rel+ Escherichia coli B assessed as growth inhibition at IC50 in presence of Tyr; method in brief: as §2
Escherichia coli B [14] = assay: Inhibition of Phe-tRNA synthetase in rel+ Escherichia coli B assessed as tRNA-Phe level at 230 uM at 37 degC after 30 mins in absence of casamino acid supplement in tris-glucose minimal media (reference value: 60%)
Escherichia coli B [15] = assay: Inhibition of Phe-tRNA synthetase in rel+ Escherichia coli B assessed as growth inhibition at IC50 in presence of 2.5 mM L-Phe; method in brief: as §2
[16] = molecular target: Isoleucine--tRNA ligase (Escherichia coli K-12) (UniProt P00956); assay: Inhibition of Ile-tRNA synthetase in rel+ Escherichia coli B assessed as tRNA-Ile level at 9.2 uM at 37 degC after 30 mins in absence of casamino acid supplement in tris-glucose minimal media (reference value: 40%)
Escherichia coli [17] = assay: Inhibition of Val-tRNA synthetase in Escherichia coli NP29 assessed as tRNA-val level at 230 uM at 30 degC after 30 mins (reference value: 30%); method in brief: as §3
Escherichia coli B [18] = assay: Inhibition of Phe-tRNA synthetase in rel+ Escherichia coli B assessed as formation of [32P]ppGpp at 230 uM at 37 degC measured every 1 min by scintillation counting analysis in presence of casamino acid supplement in tris-glucose minimal media; method in brief: as §1
[19] = molecular target: Isoleucine--tRNA ligase (Escherichia coli K-12) (UniProt P00956); assay: Inhibition of Ile-tRNA synthetase in Escherichia coli NP29 assessed as tRNA-Ile level at 230 uM at 30 degC after 30 mins (reference value: 40%); method in brief: as §3
Escherichia coli B [20] = assay: Inhibition of Phe-tRNA synthetase in rel+ Escherichia coli B assessed as growth inhibition at 92 uM
Method in brief: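 E. coli B/r in log phase at 37 °C, with inhibitor added at a set time. Cell density was followed turbidimetrically at 600 nm alongside ppGpp and RNA synthesis measurements.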

Escherichia coli B [21] = assay: Inhibition of Phe-tRNA synthetase in rel+ Escherichia coli B assessed as tRNA-Phe level at 23 uM at 37 degC after 30 mins in absence of casamino acid supplement in tris-glucose minimal media (reference value: 60%)
Escherichia coli B [22] = assay: Inhibition of Phe-tRNA synthetase in rel+ Escherichia coli B assessed as tRNA-Phe level at 230 uM at 37 degC after 30 mins in presence of casamino acid supplement in tris-glucose minimal media (reference value: 90%)
Escherichia coli B [23] = assay: Inhibition of Phe-tRNA synthetase in rel+ Escherichia coli B assessed as growth inhibition at IC50 in presence of Val; method in brief: as §2
Escherichia coli B [24] = assay: Inhibition of Phe-tRNA synthetase in rel+ Escherichia coli B assessed as growth inhibition at IC50 in presence of Ser; method in brief: as §2
Escherichia coli B [25] = assay: Inhibition of rel+ Phe-tRNA synthetase in Escherichia coli B assessed as tRNA-Phe level at 4.6 uM at 37 degC after 30 mins in absence of casamino acid supplement in tris-glucose minimal media (reference value: 60%)
Escherichia coli B [26] = assay: Inhibition of Phe-tRNA synthetase in rel+ Escherichia coli B assessed as formation of [32P]ppGpp at 23 uM at 37 degC measured every 1 min by scintillation counting analysis in absence of casamino acid supplement in tris-glucose minimal media; method in brief: as §1
Escherichia coli [27] = assay: Inhibition of Phe-tRNA synthetase in Escherichia coli NP29 assessed as formation of [32P]ppGpp at 230 uM at 30 degC measured every 1 min by scintillation counting analysis; method in brief: as §1
[28] = Inhibition of Phe-tRNA synthetase in rel+ Escherichia coli B assessed as growth inhibition
Method in brief: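 E. coli B/r in exponential growth (A600 ≈ 0.3) in basal salts medium (0.2% glucose, phosphate, MgSO4, (NH4)2SO4) was diluted into medium with a range of inhibitor levels. It was incubated at 37 °C for about three generations, until controls reached A600 0.4–0.45. Growth was read at 600 nm as % of control turbidity, and IC50 was taken from % inhibition versus concentration plots.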

[29] = Inhibition of Phe-tRNA synthetase in rel+ Escherichia coli B assessed as reduction of tRNA-Phe level after 30 mins
Escherichia coli B [30] = assay: Inhibition of Phe-tRNA synthetase in rel+ Escherichia coli B assessed as [3H]-RNA synthesis at 92 uM after 5 mins by scintillation counting analysis in presence of [5-3H]-Uracil
Method in brief: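 E. coli B/r in exponential growth was labeled with [5-3H]uracil (75 Ci/mol). At intervals, 25 µL culture was put into 1 mL ice-cold trichloroacetic acid for 5 min at 0 °C. Samples were filtered on glass-fibre filters, washed with cold TCA then 95% ethanol, and counted by scintillation.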

Escherichia coli B [31] = assay: Inhibition of Phe-tRNA synthetase in rel+ Escherichia coli B assessed as formation of [32P]ppGpp at 4.6 uM at 37 degC measured every 1 min by scintillation counting analysis in absence of casamino acid supplement in tris-glucose minimal media; method in brief: as §1
[32] = molecular target: Isoleucine--tRNA ligase (Escherichia coli K-12) (UniProt P00956); assay: Inhibition of Ile-tRNA synthetase in rel+ Escherichia coli B assessed as tRNA-Ile level at 4.6 uM at 37 degC after 30 mins in absence of casamino acid supplement in tris-glucose minimal media (reference value: 40%)
[33] = molecular target: Isoleucine--tRNA ligase (Escherichia coli K-12) (UniProt P00956); assay: Inhibition of Ile-tRNA synthetase in rel+ Escherichia coli B assessed as tRNA-Ile level at 230 uM at 37 degC after 30 mins in absence of casamino acid supplement in tris-glucose minimal media (reference value: 40%)
[34] = molecular target: Isoleucine--tRNA ligase (Escherichia coli K-12) (UniProt P00956); assay: Inhibition of Ile-tRNA synthetase in rel+ Escherichia coli B assessed as tRNA-Ile level at 230 uM at 37 degC after 30 mins in presence of casamino acid supplement in tris-glucose minimal media (reference value: 50%)
Escherichia coli B [35] = assay: Ratio of IC50 for inhibition of Phe-tRNA synthetase in rel+ Escherichia coli B assessed as growth inhibition to Ki for inhibition of rel+ Escherichia coli B Phe-tRNA synthetase using L-[3H]-phenylalanine as substrate

Isoleucine--tRNA ligase (Escherichia coli K-12), sequence (P00956 whole entry): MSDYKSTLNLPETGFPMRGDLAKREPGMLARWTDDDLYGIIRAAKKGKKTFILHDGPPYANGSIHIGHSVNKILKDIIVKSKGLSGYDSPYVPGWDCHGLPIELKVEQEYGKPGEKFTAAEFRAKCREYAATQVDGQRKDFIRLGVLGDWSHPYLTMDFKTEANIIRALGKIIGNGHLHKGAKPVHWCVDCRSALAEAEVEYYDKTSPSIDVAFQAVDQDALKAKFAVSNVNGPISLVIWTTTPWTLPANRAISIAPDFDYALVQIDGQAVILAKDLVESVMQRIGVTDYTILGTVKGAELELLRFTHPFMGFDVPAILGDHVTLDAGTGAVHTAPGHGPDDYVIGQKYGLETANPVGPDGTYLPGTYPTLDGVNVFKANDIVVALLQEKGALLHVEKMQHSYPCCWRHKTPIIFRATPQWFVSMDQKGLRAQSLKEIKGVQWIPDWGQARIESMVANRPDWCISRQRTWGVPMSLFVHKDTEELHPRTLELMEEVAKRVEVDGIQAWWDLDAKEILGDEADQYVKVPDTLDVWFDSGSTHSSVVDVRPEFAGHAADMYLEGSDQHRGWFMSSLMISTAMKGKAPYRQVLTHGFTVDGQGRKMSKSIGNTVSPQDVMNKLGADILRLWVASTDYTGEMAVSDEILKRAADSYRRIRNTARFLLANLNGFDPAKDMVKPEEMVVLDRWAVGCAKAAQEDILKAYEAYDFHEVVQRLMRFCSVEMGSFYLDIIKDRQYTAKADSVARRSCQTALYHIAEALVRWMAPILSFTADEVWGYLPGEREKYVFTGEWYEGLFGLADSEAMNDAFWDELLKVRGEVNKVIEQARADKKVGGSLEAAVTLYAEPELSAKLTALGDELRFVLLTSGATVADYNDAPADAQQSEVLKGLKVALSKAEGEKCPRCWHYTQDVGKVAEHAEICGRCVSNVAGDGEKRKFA

C[C@H](Cc1ccccc1)NCc1ccccc1 [N-BENZYLAMPHETAMINE]
inhibition (Escherichia coli B [1]): Active
inhibition (Escherichia coli B [2]): 100%
inhibition (Escherichia coli B [3]): Active
inhibition (Escherichia coli B [4]): 100%
inhibition [5]: 45%
inhibition (Escherichia coli B [6]): Active
inhibition (Escherichia coli B [7]): 35%
Ki [8]: 0.14 µM
inhibition (Escherichia coli [9]): 5%
inhibition (Escherichia coli B [10]): Active
inhibition (Escherichia coli B [11]): Active
inhibition (Escherichia coli B [12]): Active
inhibition (Escherichia coli B [13]): Active
inhibition (Escherichia coli B [14]): 10%
inhibition (Escherichia coli B [15]): inactive
inhibition [16]: 40%
inhibition (Escherichia coli [17]): 95%
inhibition (Escherichia coli B [18]): Active
inhibition [19]: 45%
inhibition (Escherichia coli B [20]): Active
inhibition (Escherichia coli B [21]): 20%
inhibition (Escherichia coli B [22]): 15%
inhibition (Escherichia coli B [23]): Active
inhibition (Escherichia coli B [24]): Active
inhibition (Escherichia coli B [25]): 45%
inhibition (Escherichia coli B [26]): Active
inhibition (Escherichia coli [27]): Active
IC50 [28]: 15 µM
IC50 [29]: 13 µM
inhibition (Escherichia coli B [30]): Active
inhibition (Escherichia coli B [31]): Active
inhibition [32]: 40%
inhibition [33]: 45%
inhibition [34]: 55%
Ratio (Escherichia coli B [35]): 107

NCCc1ccccc1 [PHENETHYLAMINE]
Ki [8]: 93 µM
IC50 [28]: 10900 µM
Ratio (Escherichia coli B [35]): 117

c1ccc(CCNCc2ccccc2)cc1
Ki [8]: 0.67 µM
inhibition (Escherichia coli B [15]): inactive
IC50 [28]: 77 µM
Ratio (Escherichia coli B [35]): 115

C[C@@H](Cc1ccccc1)NCc1ccccc1
Ki [8]: 5.6 µM
inhibition (Escherichia coli B [15]): inactive
IC50 [28]: 590 µM
Ratio (Escherichia coli B [35]): 105

OC[C@@H](Cc1ccccc1)NCc1ccccc1
Ki [8]: 0.77 µM
inhibition (Escherichia coli B [15]): inactive
IC50 [28]: 82 µM
Ratio (Escherichia coli B [35]): 106

From ChEMBL document CHEMBL3244125, “In vivo inhibitors of Escherichia coli phenylalanyl-tRNA synthetase” (J Med Chem, 1979)
